Data on eight compounds can be found in ChEMBL document CHEMBL3112515, “Discovery of novel 6,7-disubstituted-4-phenoxyquinoline derivatives bearing 5-(aminomethylene)pyrimidine-2,4,6-trione moiety as c-Met kinase inhibitors” (Bioorg Med Chem, 2014).

A short description of assay [1]: Cytotoxicity against human MKN45 cells after 72 hrs by MTT assay. The conditions noted are these: MKN-45, 72 h.
Assay [2] deals with Hepatocyte growth factor receptor (Homo sapiens, UniProt P08581). In words: Inhibition of c-Met (unknown origin) using poly (Glu, Tyr) 4:1 after 30 mins by HTRF assay.
Assay [3] concerns HT-29. As to the kind of experiment: Cytotoxicity against human HT-29 cells after 72 hrs by MTT assay. The conditions noted are these: HT-29, 72 h. For orientation: Tetrazolium dyes change colour on reduction, which living cells bring about.
The nature of assay [4]: Cytotoxicity against human U87MG cells after 72 hrs by MTT assay. The class given is functional, cell-based, U-87MG ATCC. The note with it: U-87 MG. Put shortly: (§1)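 Cells were grown in MEM with 10% FBS and seeded at about 4×10^3 cells per well, then held 24 h at 37 °C in 5% CO2. Compounds were added and the cells cultured 72 h. MTT was added to 5 µg/mL final for 4 h at 37 °C, and the formazan was dissolved in DMSO. IC50 is the mean of three determinations.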

In assay [5] the test system is A549. As to the kind of experiment: Cytotoxicity against human A549 cells after 72 hrs by MTT assay. The class given is functional, cell-based. The note with it: A549, 72 h. The procedure, abridged: as §1
Assay [6] is described as follows: Cytotoxicity against human H460 cells after 72 hrs by MTT assay. The conditions noted are these: NCI-H460, 72 h.
The next assay relates to U-87 MG. As to the kind of experiment: Ratio of foretinib IC50 to compound IC50 for human U87MG cells after 72 hrs by MTT assay. It is filed as functional, U-87MG ATCC.
The target of assay [7] is Platelet-derived growth factor receptor beta (Homo sapiens, UniProt P09619). In words: Inhibition of PDGFRbeta (unknown origin) using poly (Glu, Tyr) 4:1 after 30 mins by HTRF assay. The procedure, abridged: (§2)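 HTRF assay using purified tyrosine kinase proteins in 50 mM HEPES pH 7.0 with DTT, MgCl2, MnCl2 and 0.1% NaN3. The substrate was poly(Glu,Tyr) 4:1 at 20 µg/mL, and ATP was added as a 10 mM solution. Compounds were diluted in 1% DMSO. Reactions ran 30 min at 25 °C and were stopped with Streptavidin-XL665 and Tk antibody cryptate.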
In general terms: TR-FRET usually uses a lanthanide donor and a delayed reading to cut background.

The target in assay [8] is T1, Receptor-type tyrosine-protein kinase FLT3 (Homo sapiens, UniProt P36888).
T1 sequence (P36888 whole entry): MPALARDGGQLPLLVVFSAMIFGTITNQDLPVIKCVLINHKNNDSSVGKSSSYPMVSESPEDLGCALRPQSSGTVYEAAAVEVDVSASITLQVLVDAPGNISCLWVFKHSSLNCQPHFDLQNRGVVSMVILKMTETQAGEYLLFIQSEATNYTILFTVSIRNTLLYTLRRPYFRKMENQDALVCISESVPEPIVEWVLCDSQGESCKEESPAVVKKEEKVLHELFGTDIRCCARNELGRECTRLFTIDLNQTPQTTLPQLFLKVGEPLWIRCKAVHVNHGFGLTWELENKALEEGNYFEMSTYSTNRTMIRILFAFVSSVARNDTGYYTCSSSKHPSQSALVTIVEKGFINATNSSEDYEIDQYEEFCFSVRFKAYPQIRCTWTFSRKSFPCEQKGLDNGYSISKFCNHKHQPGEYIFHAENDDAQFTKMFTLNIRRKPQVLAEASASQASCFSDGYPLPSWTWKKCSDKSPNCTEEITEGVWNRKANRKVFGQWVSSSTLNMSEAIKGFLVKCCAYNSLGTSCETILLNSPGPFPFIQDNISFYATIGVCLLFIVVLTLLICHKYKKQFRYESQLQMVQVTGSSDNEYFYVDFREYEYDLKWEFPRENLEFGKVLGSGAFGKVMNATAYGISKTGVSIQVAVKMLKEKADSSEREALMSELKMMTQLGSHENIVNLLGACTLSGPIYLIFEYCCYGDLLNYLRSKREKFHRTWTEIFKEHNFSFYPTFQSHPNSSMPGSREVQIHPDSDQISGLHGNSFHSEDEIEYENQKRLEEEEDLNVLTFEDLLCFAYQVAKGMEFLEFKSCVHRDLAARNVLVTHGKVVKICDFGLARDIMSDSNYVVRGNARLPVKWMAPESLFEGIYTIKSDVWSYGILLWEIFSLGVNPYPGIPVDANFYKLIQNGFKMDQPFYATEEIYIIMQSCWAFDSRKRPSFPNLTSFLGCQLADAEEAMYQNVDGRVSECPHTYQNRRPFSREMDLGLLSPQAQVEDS
In words: Inhibition of Flt-3 (unknown origin) using poly (Glu, Tyr) 4:1 after 30 mins by HTRF assay. The procedure, abridged:
as §2

Assay [9] concerns the target Mast/stem cell growth factor receptor Kit (Homo sapiens, UniProt P10721). In words: Inhibition of c-Kit (unknown origin) using poly (Glu, Tyr) 4:1 after 30 mins by HTRF assay. The procedure, abridged:
as §2

Assay [10] deals with A549. As to the kind of experiment: Ratio of foretinib IC50 to compound IC50 for human A549 cells after 72 hrs by MTT assay. The class given is functional.
Assay [11] has as its system HT-29. In words: Ratio of foretinib IC50 to compound IC50 for human HT-29 cells after 72 hrs by MTT assay. The class given is functional.
The target in assay [12] is Epidermal growth factor receptor (Homo sapiens, UniProt P00533). As to the kind of experiment: Inhibition of EGFR (unknown origin) using poly (Glu, Tyr) 4:1 after 30 mins by HTRF assay. The procedure, abridged:
as §2

The nature of assay [13]: Ratio of foretinib IC50 to compound IC50 for human H460 cells after 72 hrs by MTT assay. The class given is functional.
Assay [14] deals with Vascular endothelial growth factor receptor 2 (Homo sapiens, UniProt P35968). As to the kind of experiment: Inhibition of VEGFR2 (unknown origin) using poly (Glu, Tyr) 4:1 after 30 mins by HTRF assay. The procedure, abridged:
as §2

The IC50 is the concentration that inhibits the measured activity by half. Turning to `COc1cc2c(Oc3ccc(N/C=C4\C(=O)NC(=O)N(c5ccc(F)c(Cl)c5)C4=O)cc3F)ccnc2cc1OCCCN1CCCCC1`, the half-inhibitory concentration (IC50) in assay [1] is 40 nM; in assay [2] it was 3.15 nM; in the assay with HT-29 [3] it was 200 nM; in assay [4] it was 1000 nM; with A549 [5], 180 nM; in assay [6], 80 nM.
For `COc1cc2c(Oc3ccc(N/C=C4\C(=O)NC(=O)N(c5ccccc5)C4=O)cc3F)ccnc2cc1OCCCN1CCC(C)CC1`, the half-inhibitory concentration (IC50) in assay [1] was determined as 46 nM; in assay [2], 3.84 nM; in the assay with HT-29 [3], 280 nM; in assay [4], 1420 nM; with A549 [5], 390 nM; in assay [6], 170 nM.
As to `COc1cc2c(Oc3ccc(N/C=C4\C(=O)NC(=O)N(c5ccc(C)cc5)C4=O)cc3F)ccnc2cc1OCCCN1CCC(C)CC1`, the IC50 in [1] is 56 nM; in assay [2] it was 1.64 nM; with HT-29 [3] it was 140 nM; in assay [4] it was 920 nM; in the assay on A549 [5], 990 nM; in assay [6], 59 nM.
As for `COc1cc2c(Oc3ccc(N/C=C4\C(=O)NC(=O)N(c5ccc(F)cc5)C4=O)cc3F)ccnc2cc1OCCCN1CCC(C)CC1`, the IC50 was 120 nM in [1]; 3.09 nM in [2]; 220 nM with HT-29 [3]; 3200 nM in [4]; 350 nM in the assay with A549 [5]; 110 nM in [6].
On to `COc1cc2c(Oc3ccc(N/C=C4\C(=O)NC(=O)N(c5ccc(C)cc5)C4=O)cc3F)ccnc2cc1OCCCN1CCCC1`, for which the “Ratio IC50” value worked out at 1.7 in the assay with U-87 MG, 1.8 with A549 [10], 1.2 in the assay on HT-29 [11] and 3.7 in assay [13]. Also, the IC50 was 531 nM in assay [7]; 57 nM in assay [1]; 496 nM in [8]; 652 nM in assay [9]; 1.15 nM in [2]; 130 nM with HT-29 [3]. For the same compound, the half-inhibitory concentration (IC50) was 640 nM in assay [4]; more than 100000 nM in assay [12]; 72 nM with A549 [5]; 384 nM in [14]; 51 nM in assay [6].
As to `COc1cc2c(Oc3ccc(N/C=C4\C(=O)NC(=O)N(c5ccc(C)cc5)C4=O)cc3F)ccnc2cc1OCCCN1CCCCC1`, the half-maximal inhibitory concentration (IC50) amounted to 190 nM in assay [1]; 2.58 nM in assay [2]; 120 nM in the assay with HT-29 [3]; 1500 nM in assay [4]; 380 nM in the assay on A549 [5]; 100 nM in assay [6].
As for `COc1cc2c(Oc3ccc(N/C=C4\C(=O)NC(=O)N(c5c(C)cccc5C)C4=O)cc3F)ccnc2cc1OCCCN1CCCCC1`, the 50% inhibitory concentration (IC50) was 490 nM in assay [1]; 3.72 nM in [2]; 200 nM with HT-29 [3]; 1200 nM in assay [4]; 310 nM in the assay with A549 [5]; 160 nM in assay [6].
`COc1cc2c(Oc3ccc(N/C=C4\C(=O)NC(=O)N(c5ccccc5)C4=O)cc3F)ccnc2cc1OCCCN1CCCCC1`: the concentration for half-maximal inhibition (IC50) in assay [1] turned out to be 280 nM; in assay [2], 4.31 nM; in the assay on HT-29 [3], 160 nM; in assay [4] it was 1300 nM; in the assay on A549 [5], 510 nM; in [6] it was 220 nM.
